{
  "source": "ChEMBL document CHEMBL3853327",
  "about": "(J Med Chem, 2016)",
  "key": {"[1]": {"assay": "Selectivity index, ratio of CC50 for human mock-infected MT4 cells to EC50 for HIV1 3B harboring reverse transcriptase K103N mutant infected in human MT4 cells", "assay_type": "toxicity, cell-based", "conditions": "MT4 cells (mock-infected for CC50, HIV-1 infected for EC50)", "summary_of_the_method": "(§1)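 Selectivity index is CC50/EC50. CC50 is the concentration that reduces OD540 of mock-infected MT-4 cells by 50% in the 5-day MTT assay. EC50 is the 50% protection from virus-induced cytopathicity, measured in parallel on infected wells.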"}, "[2]": {"assay": "Antiviral activity against HIV2 ROD harboring reverse transcriptase infected in human MT4 cells assessed as protection against virus induced cytotoxicity after 5 days by MTT assay", "assay_type": "functional, cell-based, Human immunodeficiency virus type 2 (ISOLATE ROD)", "conditions": "Human immunodeficiency virus 2, MT4, 120 h", "summary_of_the_method": "(§2)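 MTT cytopathicity assay in MT-4 cells (6 × 10^5 cells/mL). Compounds serially diluted 5-fold in triplicate wells, run in parallel on infected and mock-infected cells. Virus added at 100−300 CCID50 per well. Viability read spectrophotometrically at 540 and 690 nm after 5 days, using the median OD of three wells. EC50 is the concentration giving 50% protection from viral cytopathogenicity.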"}, "[3]": {"system": "Human immunodeficiency virus 1", "assay": "Potency index, ratio of ETV EC50 to compound EC50 for HIV1 3B harboring reverse transcriptase YI88L mutant infected in human MT4 cells", "assay_type": "functional"}, "[4]": {"system": "Human immunodeficiency virus 1", "assay": "Antiviral activity against HIV1 3B harboring reverse transcriptase L100I mutant infected in human MT4 cells assessed as protection against virus induced cytotoxicity after 5 days by MTT assay", "assay_type": "functional, cell-based", "conditions": "Human immunodeficiency virus 1, 3B, MT4, 120 h", "summary_of_the_method": "as §2"}, "[5]": {"assay": "Selectivity index, ratio of CC50 for human mock-infected MT4 cells to EC50 for HIV1 3B harboring reverse transcriptase Y188L mutant infected in human MT4 cells", "assay_type": "toxicity, cell-based", "conditions": "MT4 cells (mock-infected for CC50, HIV-1 infected for EC50)", "summary_of_the_method": "as §1"}, "[6]": {"assay": "VRT (0 to infinity) in Sprague-Dawley rat plasma at 16 mg/kg administered through oral gavage measured at 5 mins to 24 hrs post dosing by LC/MS analysis", "assay_type": "ADME, organism-based", "conditions": "in vivo", "summary_of_the_method": "(§3)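 Male Sprague-Dawley rats, ten randomly split into two groups (n = 5), single gavage dose of 8 or 16 mg·kg−1 in PEG 400/normal saline (70/30, V/V). Jugular sinus blood into heparinized tubes at 5 min to 24 h; plasma separated at 2200g for 8 min, stored −20 °C. Methanol precipitation with internal standard, LC-MS quantitation against plasma standard curves. Parameters reported as mean ± SD.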"}, "[7]": {"assay": "Inhibition of recombinant wild type HIV1 reverse transcriptase using DIG-dUTP/biotin-dUTP/dTTP assessed as suppression of biotin-dUTP incorporation after 1 hr by ELISA", "set-up": "species or system Human immunodeficiency virus 1", "summary_of_the_method": "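Recombinant WT HIV-1 RT in a Roche colorimetric kit: template plus DIG-dUTP, biotin-dUTP and dTTP, ±inhibitor, 1 h at 37 °C. Product captured on streptavidin plate 1 h at 37 °C, anti-DIG-POD 1 h at 37 °C, ABTS developed at 25 °C, read at OD405. IC50 is the concentration inhibiting biotin-dUTP incorporation by 50%.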"}, "[8]": {"system": "Human immunodeficiency virus 1", "assay": "Fold resistance, ratio of EC50 for HIV1 3B harboring reverse transcriptase E138K mutant infected in human MT4 cells to EC50 for wild type HIV1 3B harboring reverse transcriptase infected in human MT4 cells", "assay_type": "functional", "summary_of_the_method": "(§4)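 Fold resistance is the EC50 against the mutant HIV-1 strain divided by the EC50 against WT IIIB. Both EC50s come from the MT-4 MTT cytoprotection assay (5-day read, 100−300 CCID50 inoculum).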"}, "[9]": {"system": "Human immunodeficiency virus 1", "assay": "Potency index, ratio of ETV EC50 to compound EC50 for wild type HIV1 3B harboring reverse transcriptase infected in human MT4 cells", "assay_type": "functional"}, "[10]": {"system": "Human immunodeficiency virus 1", "assay": "Potency index, ratio of ETV EC50 to compound EC50 for HIV1 3B harboring reverse transcriptase E138K mutant infected in human MT4 cells", "assay_type": "functional"}, "[11]": {"system": "Human immunodeficiency virus 1", "assay": "Fold resistance, ratio of EC50 for HIV1 3B harboring reverse transcriptase Y181C mutant infected in human MT4 cells to EC50 for wild type HIV1 3B harboring reverse transcriptase infected in human MT4 cells", "assay_type": "functional", "summary_of_the_method": "as §4"}, "[12]": {"system": "Human immunodeficiency virus 1", "assay": "Fold resistance, ratio of EC50 for HIV1 3B harboring reverse transcriptase K103N mutant infected in human MT4 cells to EC50 for wild type HIV1 3B harboring reverse transcriptase infected in human MT4 cells", "assay_type": "functional", "summary_of_the_method": "as §4"}, "[13]": {"assay": "Selectivity index, ratio of CC50 for human mock-infected MT4 cells to EC50 for wild type HIV1 3B harboring reverse transcriptase infected in human MT4 cells", "assay_type": "toxicity, cell-based", "conditions": "MT4 cells (mock-infected for CC50, HIV-1 infected for EC50)", "summary_of_the_method": "as §1"}, "[14]": {"system": "Human immunodeficiency virus 1", "assay": "Potency index, ratio of ETV EC50 to compound EC50 for HIV1 3B harboring reverse transcriptase L100I mutant infected in human MT4 cells", "assay_type": "functional"}, "[15]": {"assay": "Selectivity index, ratio of CC50 for human mock-infected MT4 cells to EC50 for HIV1 3B harboring reverse transcriptase Y181C mutant infected in human MT4 cells", "assay_type": "toxicity, cell-based", "conditions": "MT4 cells (mock-infected for CC50, HIV-1 infected for EC50)", "summary_of_the_method": "as §1"}, "[16]": {"assay": "AUMC (0 to infinity) in Sprague-Dawley rat plasma at 16 mg/kg administered through oral gavage measured at 5 mins to 24 hrs post dosing by LC/MS analysis", "assay_type": "ADME, organism-based", "conditions": "in vivo", "summary_of_the_method": "as §3"}, "[17]": {"assay": "AUMC (0 to t) in Sprague-Dawley rat plasma at 16 mg/kg administered through oral gavage measured at 5 mins to 24 hrs post dosing by LC/MS analysis", "assay_type": "ADME, organism-based", "conditions": "in vivo", "summary_of_the_method": "as §3"}, "[18]": {"assay": "Selectivity index, ratio of CC50 for human mock-infected MT4 cells to EC50 for HIV1 3B harboring reverse transcriptase F227L/V106A double mutant infected in human MT4 cells", "assay_type": "toxicity, cell-based", "conditions": "MT4 cells (mock-infected for CC50, HIV-1 infected for EC50)", "summary_of_the_method": "as §1"}, "[19]": {"assay": "MRT (0 to infinity) in Sprague-Dawley rat plasma at 16 mg/kg administered through oral gavage measured at 5 mins to 24 hrs post dosing by LC/MS analysis", "assay_type": "ADME, organism-based", "summary_of_the_method": "as §3"}, "[20]": {"system": "Human immunodeficiency virus 1", "assay": "Fold resistance, ratio of IC50 for recombinant HIV1 reverse transcriptase K103N/Y181C double mutant to IC50 for wild type HIV1 reverse transcriptase", "summary_of_the_method": "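Ratio of mutant to WT IC50. Recombinant WT and K103N/Y181C RT were assayed with a kit: template plus DIG-dUTP, biotin-dUTP and dTTP, with or without inhibitor, 1 h at 37 °C. Product was captured on streptavidin, detected with anti-DIG-POD and ABTS, and read at 405 nm. IC50 is the concentration inhibiting biotin-dUTP incorporation by 50%.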"}, "[21]": {"assay": "Selectivity index, ratio of CC50 for human mock-infected MT4 cells to EC50 for HIV1 3B harboring reverse transcriptase L100I mutant infected in human MT4 cells", "assay_type": "toxicity, cell-based", "conditions": "MT4 cells (mock-infected for CC50, HIV-1 infected for EC50)", "summary_of_the_method": "as §1"}, "[22]": {"assay": "VRT (0 to t) in Sprague-Dawley rat plasma at 16 mg/kg administered through oral gavage measured at 5 mins to 24 hrs post dosing by LC/MS analysis", "assay_type": "ADME, organism-based", "conditions": "in vivo", "summary_of_the_method": "as §3"}, "[23]": {"assay": "Apparent volume of distribution during terminal phase in Sprague-Dawley rat plasma at 8 mg/kg administered through oral gavage measured at 5 mins to 24 hrs post dosing by LC/MS analysis", "assay_type": "ADME, organism-based", "conditions": "read-out: Vz/F", "summary_of_the_method": "as §3"}, "[24]": {"system": "Human immunodeficiency virus 1", "assay": "Fold resistance, ratio of EC50 for HIV1 3B harboring reverse transcriptase Y188L mutant infected in human MT4 cells to EC50 for wild type HIV1 3B harboring reverse transcriptase infected in human MT4 cells", "assay_type": "functional", "summary_of_the_method": "as §4"}, "[25]": {"assay": "Tmax in Sprague-Dawley rat plasma at 8 mg/kg administered through oral gavage measured at 5 mins to 24 hrs post dosing by LC/MS analysis", "assay_type": "ADME, organism-based", "conditions": "in vivo", "summary_of_the_method": "as §3"}},
  "data": [
    {"smiles": "Cc1cc(C#N)cc(C)c1Oc1nc(NC2CCN(Cc3ccc(S(N)(=O)=O)cc3)CC2)nc2ccsc12", "values": [
      {"measurement": "selectivity ratio", "setting": "[1]", "value": "> 67400"},
      {"measurement": "EC50", "setting": "[2]", "value": "≥ 228000", "unit": "nM"},
      {"measurement": "Ratio EC50", "setting": "[3]", "value": 7},
      {"measurement": "EC50", "setting": "[4]", "value": 3.4, "unit": "nM"},
      {"measurement": "selectivity ratio", "setting": "[5]", "value": "> 70000"},
      {"measurement": "VRT", "setting": "[6]", "value": 25.29, "unit": "hr2"},
      {"measurement": "IC50", "setting": "[7]", "value": 300, "unit": "nM"},
      {"measurement": "Ratio EC50", "setting": "[8]", "value": "<3"},
      {"measurement": "Ratio EC50", "setting": "[9]", "value": 3},
      {"measurement": "Ratio EC50", "setting": "[10]", "value": 5},
      {"measurement": "Ratio EC50", "setting": "[11]", "value": "<3"},
      {"measurement": "Ratio EC50", "setting": "[12]", "value": "<3"},
      {"measurement": "selectivity ratio", "setting": "[13]", "value": "> 159000"},
      {"measurement": "Ratio EC50", "setting": "[14]", "value": 1.6},
      {"measurement": "selectivity ratio", "setting": "[15]", "value": "> 78100"},
      {"measurement": "AUMC", "setting": "[16]", "value": 7215.795, "unit": "ug/L.hr"},
      {"measurement": "AUMCt", "setting": "[17]", "value": 5458.8, "unit": "ug/L.hr"},
      {"measurement": "selectivity ratio", "setting": "[18]", "value": "> 78100"},
      {"measurement": "MRT inf", "setting": "[19]", "value": 4.16, "unit": "h"},
      {"measurement": "Ratio IC50", "setting": "[20]", "value": 1.2},
      {"measurement": "selectivity ratio", "setting": "[21]", "value": "> 159000"},
      {"measurement": "VRT(t)", "setting": "[22]", "value": 9.29, "unit": "hr2"},
      {"measurement": "Vd/F", "setting": "[23]", "value": 38.2, "unit": "L/kg"},
      {"measurement": "Ratio EC50", "setting": "[24]", "value": "<3"},
      {"measurement": "Tmax", "setting": "[25]", "value": 1, "unit": "h"}
    ]}
  ]
}
